Rev-RRE block = HIV-1 Rev-RRE binding inhibitors, primary screen, biochemical, FRET, protein-RNA interaction. P05866. Rev peptide-RRE RNA binding. inhibition, % at 8 µM. actives 0.79% (n = 97,000). AID 704, 2007;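 active = inhibition above the screen-wide mean plus 3 SD, cut at about 35% in these data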;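 note: 0% = median DMSO wells and 100% = median Neomycin B control wells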
Target sequence (P05866 whole entry, looked up): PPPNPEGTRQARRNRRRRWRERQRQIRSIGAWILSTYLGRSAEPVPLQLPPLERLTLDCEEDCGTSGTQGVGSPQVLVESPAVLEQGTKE
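Test system: labelled RRE RNA duplex and labelled Rev peptide. Times: 5 min compound–RNA preincubation, then 15 min with peptide, 25 °C. Doses: single-dose 8 µM. Measured by: FRET, excitation 480 nm, emission 540 nm donor and 671 nm acceptor. Measure: % inhibition of FRET ratio versus controls.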
CYP2C19 activ = human CYP2C19 activators, primary screen, biochemical, luminescence. 96,000 tested, under 10 active. activation factor at 5 µM. recombinant CYP2C19, luciferin-H EGE luminescence; active compounds read high; 0 = fully inhibited enzyme, 1 = untreated enzyme;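 active = activation factor of at least 2 at 5 µM in the primary screen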;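 note: 0 = wells with 2.5 mM tranylcypromine and 1 = vehicle-only wells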
Target sequence (P33261 whole entry, looked up): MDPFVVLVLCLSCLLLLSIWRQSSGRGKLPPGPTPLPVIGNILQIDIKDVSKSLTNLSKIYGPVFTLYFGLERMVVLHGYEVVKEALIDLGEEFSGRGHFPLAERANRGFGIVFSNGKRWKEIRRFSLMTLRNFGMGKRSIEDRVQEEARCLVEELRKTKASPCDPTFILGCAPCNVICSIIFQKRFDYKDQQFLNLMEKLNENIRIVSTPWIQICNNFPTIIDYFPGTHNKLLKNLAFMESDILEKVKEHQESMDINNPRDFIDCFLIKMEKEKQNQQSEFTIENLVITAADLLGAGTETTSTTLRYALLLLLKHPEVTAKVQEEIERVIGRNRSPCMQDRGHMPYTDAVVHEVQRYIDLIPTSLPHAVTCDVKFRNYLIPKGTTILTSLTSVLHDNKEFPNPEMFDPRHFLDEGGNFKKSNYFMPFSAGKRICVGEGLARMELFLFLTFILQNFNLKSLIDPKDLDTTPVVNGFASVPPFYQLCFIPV
CYP2C9 inhib = blockers of cytochrome P450 2C9 activity – biochemical, luminescence, ADME assay, primary screen | P11712 | CYP2C9 Supersomes, luciferin-H conversion | inhibition, % at 5 µM | actives 20% (n = 96,000) | AID 777, 2007;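 active = blocking of liver enzyme CYP2C9 beyond about 50% at 5 µM, limit read from the data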
CYP2C19 inhib = blockers of cytochrome P450 2C19 activity – biochemical, luminescence, ADME assay, primary screen | P33261 | CYP2C19 Supersomes, luciferin-H EGE luminescence, 30 min | inhibition, % at 5 µM | actives 21% (n = 96,000) | AID 778, 2007;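 active = CYP2C19 inhibition above a set limit at 5 µM in the primary screen, cut at about 50% in these data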;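 note: plate controls were negative control wells for no effect and 2.5 mM tranylcypromine positive control for full effect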
Cav32 inh = Cav3.2 calcium influx blockers – cell-based, Fluo-4 calcium fluorescence, FDSS, MLSMR library, primary screen | Voltage-dependent T-type calcium channel subunit alpha-1H (Homo sapiens), O95180 | Cav3.2-expressing cells; active compounds read low | B-score at 10 µM | actives 4% (n = 100,000) | AID 449739, 2010;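 active = single-dose well whose peak fluorescence ratio is a statistical outlier from its plate by either plate-standardised score or position-corrected B-score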
CYP2C9 act = human CYP2C9 activators, primary screen, biochemical, luminescence; Cytochrome P450 2C9 (Homo sapiens), P11712; recombinant CYP2C9, luciferin-H conversion; active compounds read high; factor 1 = untreated enzyme, 0 = blocked; activation factor at 5 µM; actives 1.4% (n = 96,000); AID 1024, 2008;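 active = activation factor of 2 or more for CYP2C9 at a 5 µM dose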;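 note: 0 = sulfaphenazole-blocked wells and 1 = vehicle-only wells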
* marks the source's active call; other numbers are inactive results; · = not tested or not shown; ! = a repeat was not active; [ ] = another dose, or the depositor's remark. Sampled rows, rich in hits. Any-hit rate of the full collection: about 27%.

SMILES	Rev-RRE block	CYP2C19 activ	CYP2C9 inhib	CYP2C19 inhib	Cav32 inh	CYP2C9 act
COc1ccc(CCNc2nc(N3CCCCC3)nc(N3CCCCC3)n2)cc1OC	9	0.2	72*	82*	-6.7*	0.3
O=C(Cc1cccs1)Nc1cccc(C(=O)Nc2ccco2)c1	-1	0.5	78*	51*	0.18	0.2
CN(C)c1nc(OCC(=O)NC(C)(C)C)nc(N(C)C)n1	0	0.6	-1	37	0.58	1
CCOC(=O)CSc1nc(-c2ccccc2)nc2c1oc1ccccc12	7	1.1	-6	-15	-1.2	1.1
CCOc1cccc(N(C(=O)Cc2cccs2)C(C(=O)NC2CCCCC2)c2cccn2C)c1 (configuration not stated)	-2	·	·	·	-4.1*	·
CC(C)(C)NC(=O)CCN1CCOCC1	8	1.3	-33	-27	1.1	1.3
CC1CCN(c2nc3ccc(C(=O)N4CCN(Cc5ccc6c(c5)OCO6)CC4)cc3s2)CC1	2	0.1	90*	94*	·	0.1
CCN(CC)C(=O)c1c(NC(=O)c2ccccc2)sc(C)c1C	-2	0.3	24	73*	0.22	0.8
COc1ccc(C2N3CC4(C)CN2CC(C)(C3)C4O)cc1 (configuration not stated)	4	1.2	-4	-18	0.08	1
O=c1cc(NC2CCCCC2)c2ccccc2o1	4	0.4	53*	60*	1.5	0.5
CC(=O)OCC(=O)NCc1ccc2c(c1)OCO2	7	0.9	-3	5	-0.61	1
COc1ccc(OC(=O)c2ccncc2)cc1	7	0.2	57*	77*	0.071	0.4
O=C(CN(CC1CCCO1)C(=O)CNS(=O)(=O)c1ccc(Cl)cc1)NCCc1ccccc1 (configuration not stated)	6	0.8	17	25	-2.1	0.8
O=C(Cc1cccc2ccccc12)N/N=C/c1ccc(Sc2cccc3cccnc23)o1	7	0.5	82*	53*	·	0.2
CCCc1nc2ccccc2c(=O)n1NC(=O)c1c(O)c2cccc3c2n(c1=O)CCC3	-1	1.2	-5	-16	-8*	1.1
CCN1CC=C2C(C1)C(c1ccc(Cl)s1)C(C#N)=C(N)C2(C#N)C#N (configuration not stated)	87*[fluorescence artefact?]	0.3	93*	70*	·	0.1
NS(=O)(=O)c1ccc(S(=O)(=O)N(Cc2ccccc2F)CC2CCCO2)cc1 (configuration not stated)	4	0.9	3	11	-0.03	1
c1ccc(CN(CC2=NCCN2)c2ccccc2)cc1	·	·	·	·	-2.8*!	·
CC(=O)NNc1cc(N2CCOCC2)nc(N2CCOCC2)n1	·	·	·	·	0.4	·
CCn1c(O)c(/C=N/n2cnnc2)sc1=S	9	0.4	54*	62*	0.82	0.5
O=[N+]([O-])c1cccc(C(=Nc2cccc(Cl)c2)NO)c1	-3	0.1	87*	91*	·	0.1
CCOC(=O)c1c(-n2c(C)cc(C=O)c2C)sc2c1CCCC2	3	0.8	61*	18	-3	0.4
COc1ccccc1-c1nc(-c2ccccn2)no1	9	0.2	31	79*	·	0.7
CCOc1cccc(=O)c2c(C)n(C)c(C)c12	18	0.5	49	52*	0.47	0.5
O=C(NNC(=O)c1cc(-c2ccccc2)nc2ccccc12)Nc1cccc(Cl)c1	5	0.8	75*	24	-1.1	0.3
SMILES	Rev-RRE block	CYP2C19 activ	CYP2C9 inhib	CYP2C19 inhib	Cav32 inh	CYP2C9 act
Cc1ccccc1N1C(=O)N(c2cccc(C(F)(F)F)c2)C2CS(=O)(=O)CC21 (configuration not stated)	1	0.4	20	63*	-0.61	0.8
COc1ccc(CC(=O)Nc2cccc(-c3csc(C)n3)c2)cc1	9	0.3	60*	69*	-2.9	0.4
O=C(c1ccc(N2CCNCC2)cc1)c1cccnc1	4	1	-12	-5	0.71	1.1
CC(=O)N1c2c(cc(Br)cc2S(=O)(=O)N2CCN(c3ccccn3)CC2)CC1C (configuration not stated)	1	0.7	67*	31	-0.13	0.3
CCCCNC(=O)CN1C(=O)NC2(CCCc3ccccc32)C1=O (configuration not stated)	8	1.1	68*	-6	0.11	0.3
Cc1cc(C)n(-c2ccc(C(=O)Nc3ccc4c(c3)OCO4)cc2)n1	11	0.7	38	34	-0.0065	0.6
Cc1ccc(C(=O)Nc2sc3c(c2C(=O)NCc2ccco2)CCCC3)cc1	7	0.9	65*	8	-1.7	0.3
C/C(N)=C(/C#N)C(=O)COC(=O)c1ccc(C)c(S(=O)(=O)N2CCCCC2)c1	12	0.2	62*	81*	-0.44	0.4
CS(=O)(=O)N(CC(=O)Nc1ccccc1Sc1ccccc1)c1cccc(Br)c1	12	0.9	66*	14	-0.67	0.3
CCCN1CCN(C(=O)Cn2cccc2C(=O)c2ccccc2)CC1	8	·	·	·	1.2	·
Fc1ccc(CSc2nncn2NCc2ccccc2)cc1	-1	·	·	·	0.43	·
CC(C)n1nc(Cc2cccc3ccccc23)c(C#N)c1N	·	·	·	·	-0.55	·
Cn1nnc2cc(C(=O)N3CCC(c4ccccc4)C3)ccc21 (configuration not stated)	4	0.2	25	80*	0.25	0.7
O=C(CCSc1ccccc1)N1CCN(C(=O)c2ccco2)CC1	-2	0.7	20	25	0.43	0.8
S=C(NN=C1C2CC3CC(C2)CC1C3)Nc1ccccc1	-3	0.9	3	7	-0.81	1
CCCC(=O)C1=C(O)C(C(=O)OC)C(C)(C)CC1=NC(C)(C)C (configuration not stated)	6	1.2	-18	-20	4.1*	1.2
CCSc1nnc([C@H](Cc2c[nH]c3ccccc23)NC(=O)OC(C)(C)C)o1	-1	0.7	18	28	-2.5	0.8
O=C(CCSc1nnc(-c2ccco2)o1)Nc1ccccc1	5	0.2	28	79*	0.41	0.7
O=C(NCc1ccccc1)C(Cc1ccccc1)NS(=O)(=O)c1cccc2nsnc12 (configuration not stated)	7	0.9	25	14	0.53	0.8
CC(=O)NCCn1c(SCc2cc(F)ccc2F)nc2ccccc2c1=O	0	0.2	99*	76*	0.067	0
O=C(Cn1cnc2c(nnn2Cc2ccc(F)cc2)c1=O)N1CCCCC1	5	0.9	3	6	·	1
